Among the data in ChEMBL document CHEMBL2010658, “Caspase-1 and -3 inhibiting drimane sesquiterpenoids from the extremophilic fungus Penicillium solitum” (J Nat Prod, 2012) are inhibition, IC25 and IC50 values, retold here.

Test [1] concerns the target T1, Caspase-3 (Homo sapiens) (UniProt P42574).
T1 sequence (whole entry): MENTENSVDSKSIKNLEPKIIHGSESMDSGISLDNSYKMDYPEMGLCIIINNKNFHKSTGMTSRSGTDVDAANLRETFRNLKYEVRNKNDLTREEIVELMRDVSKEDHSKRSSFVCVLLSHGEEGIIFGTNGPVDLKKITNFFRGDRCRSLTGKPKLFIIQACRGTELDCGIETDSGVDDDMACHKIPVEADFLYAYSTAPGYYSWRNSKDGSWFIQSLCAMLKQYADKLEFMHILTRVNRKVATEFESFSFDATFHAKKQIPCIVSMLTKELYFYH
Briefly: (§1) Inhibition of caspase 3 by signal transduction fluorometric assay. The method in brief:
(§2)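 Fluorometric enzyme inhibition assays. Reference inhibitors were Ac-YVAD-CHO for caspase-1, Ac-DEVD-CHO for caspase-3, and NNGH for MMP-3.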

The target of test [2] is T2, Caspase-1 (Homo sapiens) (UniProt P29466).
T2 sequence (whole entry): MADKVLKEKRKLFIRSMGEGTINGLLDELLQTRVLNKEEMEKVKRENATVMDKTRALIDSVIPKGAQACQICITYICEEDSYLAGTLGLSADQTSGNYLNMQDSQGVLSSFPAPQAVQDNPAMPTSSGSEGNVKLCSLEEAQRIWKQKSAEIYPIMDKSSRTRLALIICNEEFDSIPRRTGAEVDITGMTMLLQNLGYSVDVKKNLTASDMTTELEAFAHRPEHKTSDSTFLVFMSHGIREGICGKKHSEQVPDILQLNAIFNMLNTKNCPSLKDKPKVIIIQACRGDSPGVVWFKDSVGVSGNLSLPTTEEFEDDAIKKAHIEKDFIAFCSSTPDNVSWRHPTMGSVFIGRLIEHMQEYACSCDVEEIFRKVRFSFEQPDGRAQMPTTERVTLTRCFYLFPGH
Kind of test: (§3) Inhibition of caspase 1 by signal transduction fluorometric assay. The method in brief: as §2

Test [3] addresses Stromelysin-1 (Homo sapiens) (UniProt P08254). Briefly: Inhibition of MMP3 by signal transduction fluorometric assay. In short, it runs like this: as §2
Test [4] addresses T3, Caspase-3 (Homo sapiens, UniProt P42574).
T3 sequence (P42574 whole entry): T1 sequence (whole entry)
The description is as §1. The method in brief:
as §2

Test [5] has as its target T4, Caspase-1 (Homo sapiens, UniProt P29466).
T4 sequence (P29466 whole entry): T2 sequence (whole entry)
The description is as §3. In short, it runs like this:
as §2

Test [6] relates to THP-1. Kind of test: Antiinflammatory activity in human THP1 cells assessed as inhibition of titanium dioxide nanowires/LPS-induced IL-1beta production at 1 to 100 uM after 24 hrs by ELISA. In kind it is functional, cell-based. In short, it runs like this: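 PMA-differentiated THP-1 cells (1 μg/mL PMA, 24 h beforehand), grown in RPMI with 10% FBS, 0.05 mM 2-mercaptoethanol and pyruvate. Cells were scraped, pelleted, and resuspended at 1.0 × 10⁶ cells/mL. They were exposed to compound at 1, 10 and 100 μM plus LPS (20 ng/mL) and TiO₂ nanowires (100 μg/mL) for 24 h at 37 °C. IL-1β was measured by ELISA and viability by MTS (490 nm).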
(In general: ELISA stands for enzyme-linked immunosorbent assay.)

Molecules are shown by their SMILES. Active and inactive are the calls of the source. The calls are words filed in the database; no cut-off is given here.

Chain of Stromelysin-1 (Homo sapiens) (P08254 100-477 limits assumed): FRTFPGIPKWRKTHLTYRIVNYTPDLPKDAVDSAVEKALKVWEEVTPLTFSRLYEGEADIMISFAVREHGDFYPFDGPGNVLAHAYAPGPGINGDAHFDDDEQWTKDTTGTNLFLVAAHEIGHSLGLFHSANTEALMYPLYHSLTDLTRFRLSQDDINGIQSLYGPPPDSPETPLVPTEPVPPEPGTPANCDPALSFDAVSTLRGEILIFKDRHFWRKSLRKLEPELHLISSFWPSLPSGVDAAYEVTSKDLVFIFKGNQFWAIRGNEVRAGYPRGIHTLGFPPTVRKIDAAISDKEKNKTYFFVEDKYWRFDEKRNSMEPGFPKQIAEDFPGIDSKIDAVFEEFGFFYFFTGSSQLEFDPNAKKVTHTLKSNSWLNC

For `C=CCCCCCCCC[C@H](C(=O)OC)[C@@](O)(CCC(=O)OC)C(=O)OC`, the inhibition entry in test [1], in test [2] and in test [3] was “inactive” each time.
The term IC25 denotes the concentration needed for an effect of 25%. Read a high IC25 as weaker potency. The IC50 is the concentration that inhibits the measured activity by half. A lower IC50 goes with greater potency in that assay. In turn, `CC(=O)N[C@H](C(=O)O[C@H]1CCC(C)(C)[C@@H]2CC=C3C(=O)OC[C@]3(O)[C@@]12C)C(C)C` (relative stereo) returned a 25% effect concentration (IC25) in test [1] of 10 µM. Besides, the IC50 was 50 µM in test [4] and 90 µM in test [5]. The inhibition result in test [6] was “Active”.
Taken in the same sequence, the figures for `CC(=O)N[C@H](C(=O)O[C@H]1CCC(C)(C)[C@@H]2CC=C3C(=O)OC[C@@H]3[C@@]12C)C(C)C` (relative stereo) were 15 µM, 200 µM, 100 µM and “Active”.
On to `CCCCCCCCCC[C@H](C(=O)OC)[C@]1(C(=O)OC)CCC(=O)O1`, for which the inhibition result in test [1], in test [2] and in test [3] was “inactive” each time.
`CCCCCCCCCC[C@H](C(=O)OC)[C@@](O)(CCC(=O)OC)C(=O)OC`: the inhibition entry in test [1], in test [2] and in test [3] was “inactive” in each case.
